According to ChEMBL document CHEMBL4196017, “Design, synthesis and identification of silicon-containing HCV NS5A inhibitors with pan-genotype activity” (Eur J Med Chem, 2018):

Experiments:
Mus musculus [1] = assay: Toxicity in ICR mouse assessed as total protein level in serum at 150 mg/kg, po administered via gavage once daily for 14 days (reference value: 53.97 +/- 1.56 g/l); type: organism-based; conditions: in vivo, 336 h
Mus musculus [2] = assay: Toxicity in ICR mouse assessed as blood urea nitrogen level in serum at 150 mg/kg, po administered via gavage once daily for 14 days (reference value: 10.44 +/- 1.77 mmol/L); type: organism-based; conditions: in vivo, 336 h
Method in brief: (§1)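 ICR mice, 5 males + 5 females per group, dosed by gavage once daily at 150 mg/kg (20 ml/kg) or vehicle for 14 days; killed after the 14th dose; blood from abdominal aorta under ether anaesthesia for hematology and clinical chemistry; mean ± SD, n = 10.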

Mus musculus [3] = assay: Toxicity in ICR mouse assessed as basophil level in serum at 150 mg/kg, po administered via gavage once daily for 14 days (reference value: 0.02 +/- 0.04%); type: organism-based; conditions: in vivo, 336 h; method in brief: as §1
Mus musculus [4] = assay: Toxicity in ICR mouse assessed as aspartate aminotransferase level in serum at 150 mg/kg, po administered via gavage once daily for 14 days (reference value: 111.44 +/- 32.76 U/L); type: organism-based; conditions: in vivo, 336 h; method in brief: as §1
Mus musculus [5] = assay: Toxicity in ICR mouse assessed as blood glucose level at 150 mg/kg, po administered via gavage once daily for 14 days (reference value: 3.64 +/- 0.79 umol/L); type: organism-based; conditions: in vivo, 336 h; method in brief: as §1
Mus musculus [6] = assay: Toxicity in ICR mouse assessed as brain weight at 150 mg/kg, po administered via gavage once daily for 14 days (reference value: 1.686 +/- 0.241 g); type: organism-based; conditions: in vivo, 336 h
Mus musculus [7] = assay: Toxicity in ICR mouse assessed as neutrophil level in serum at 150 mg/kg, po administered via gavage once daily for 14 days (reference value: 27.74 +/- 16.27%); type: organism-based; conditions: in vivo, 336 h
Method in brief: (§2)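 Haematology on abdominal aortic blood taken at necropsy under ether anaesthesia after 14 daily gavage doses (20 ml/kg) in ICR mice, 5 per sex per group, vehicle control. Parameters: WBC, RBC, haemoglobin, platelets, reticulocyte ratio and differential leukocyte counts; mean ± SD, n = 10.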

Mus musculus [8] = assay: Toxicity in ICR mouse assessed as RBC count at 150 mg/kg, po administered via gavage once daily for 14 days (reference value: 9.04 +/- 0.8 10^12/L); type: organism-based; conditions: in vivo, 336 h; method in brief: as §1
Mus musculus [9] = assay: Toxicity in ICR mouse assessed as total bilirubin level in serum at 150 mg/kg, po administered via gavage once daily for 14 days (reference value: 9.95 +/- 2.18 umol/L); type: organism-based; conditions: in vivo, 336 h
Mus musculus [10] = assay: Toxicity in ICR mouse assessed as ovary weight at 150 mg/kg, po administered via gavage once daily for 14 days (reference value: 0.079 +/- 0.007 g); type: organism-based; conditions: in vivo, 336 h
Mus musculus [11] = assay: Toxicity in ICR mouse assessed as body weight at 150 mg/kg, po administered via gavage once daily for 14 days (reference value: 25.8 +/- 3.5 g); type: organism-based; conditions: in vivo, 336 h
Mus musculus [12] = assay: Toxicity in ICR mouse assessed as testis weight at 150 mg/kg, po administered via gavage once daily for 14 days (reference value: 0.881 +/- 0.037 g); type: organism-based; conditions: in vivo, 336 h
Mus musculus [13] = assay: Toxicity in ICR mouse assessed as creatinine level in serum at 150 mg/kg, po administered via gavage once daily for 14 days (reference value: 25.22 +/- 3.42 umol/L); type: organism-based; conditions: in vivo, 336 h
Mus musculus [14] = assay: Toxicity in ICR mouse assessed as total cholesterol level at 150 mg/kg, po administered via gavage once daily for 14 days (reference value: 0.93 +/- 0.31 mmol/L); type: organism-based; conditions: in vivo, 336 h
Mus musculus [15] = assay: Toxicity in ICR mouse assessed as lymphocyte level in serum at 150 mg/kg, po administered via gavage once daily for 14 days (reference value: 57.65 +/- 13.53%); type: organism-based; conditions: in vivo, 336 h; method in brief: as §2
[16] = molecular target: T1, Nonstructural protein 5A (Hepatitis C virus) (UniProt Q5L478); assay: Potency index, ratio of ombitasvir IC50 to compound IC50 for inhibition of NS5A in HCV genotype 6a infected in human HuH7 replicon cells expressing HCV genotype 1b chimeric replicon; type: cell-based; conditions: Hepatitis C virus subtype 6a
T1 sequence (whole entry): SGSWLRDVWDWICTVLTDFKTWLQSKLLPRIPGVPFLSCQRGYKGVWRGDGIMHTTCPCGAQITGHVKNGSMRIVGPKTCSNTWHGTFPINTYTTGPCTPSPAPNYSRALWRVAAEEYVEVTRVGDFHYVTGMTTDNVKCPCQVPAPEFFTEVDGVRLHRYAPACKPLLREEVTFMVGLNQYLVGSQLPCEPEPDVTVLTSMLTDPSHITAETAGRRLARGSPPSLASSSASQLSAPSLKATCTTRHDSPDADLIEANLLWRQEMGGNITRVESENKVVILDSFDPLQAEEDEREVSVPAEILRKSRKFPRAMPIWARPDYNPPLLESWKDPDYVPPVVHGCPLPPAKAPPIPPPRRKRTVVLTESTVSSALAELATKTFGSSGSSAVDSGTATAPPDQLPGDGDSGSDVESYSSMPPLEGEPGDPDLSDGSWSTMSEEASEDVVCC

Mus musculus [17] = assay: Toxicity in ICR mouse assessed as total bile acid level at 150 mg/kg, po administered via gavage once daily for 14 days (reference value: 5.67 +/- 2.45 umol/L); type: organism-based; conditions: in vivo, 336 h
Mus musculus [18] = assay: Toxicity in ICR mouse assessed as monocyte level in serum at 150 mg/kg, po administered via gavage once daily for 14 days (reference value: 12.93 +/- 3.61%); type: organism-based; conditions: in vivo, 336 h; method in brief: as §2
Mus musculus [19] = assay: Toxicity in ICR mouse assessed as alanine aminotransferase level in serum at 150 mg/kg, po administered via gavage once daily for 14 days (reference value: 28.33 +/- 9.89 U/L); type: organism-based; conditions: in vivo, 336 h; method in brief: as §1
Mus musculus [20] = assay: Toxicity in ICR mouse assessed as reticulocyte level in serum at 150 mg/kg, po administered via gavage once daily for 14 days (reference value: 4.73 +/- 0.56%); type: organism-based; conditions: in vivo, 336 h; method in brief: as §2
Mus musculus [21] = assay: Toxicity in ICR mouse assessed as liver weight at 150 mg/kg, po administered via gavage once daily for 14 days (reference value: 4.365 +/- 0.222 g); type: organism-based; conditions: in vivo, 336 h
Mus musculus [22] = assay: Toxicity in ICR mouse assessed as serum creatine kinase level at 150 mg/kg, po administered via gavage once daily for 14 days (reference value: 705.78 +/- 330.84 U/L); type: organism-based; conditions: in vivo, 336 h
Mus musculus [23] = assay: Toxicity in ICR mouse assessed as eosinophil level in serum at 150 mg/kg, po administered via gavage once daily for 14 days (reference value: 1.66 +/- 0.54%); type: organism-based; conditions: in vivo, 336 h; method in brief: as §2
Mus musculus [24] = assay: Toxicity in ICR mouse assessed as albumin level in serum at 150 mg/kg, po administered via gavage once daily for 14 days (reference value: 25.87 +/- 1.67 g/l); type: organism-based; conditions: in vivo, 336 h; method in brief: as §1
Mus musculus [25] = assay: Toxicity in ICR mouse assessed as WBC count at 150 mg/kg, po administered via gavage once daily for 14 days (reference value: 7.03 +/- 1.56 10^9/L); type: organism-based; conditions: in vivo, 336 h; method in brief: as §1
Mus musculus [26] = assay: Toxicity in ICR mouse assessed as heart weight at 150 mg/kg, po administered via gavage once daily for 14 days (reference value: 0.539 +/- 0.094 g); type: organism-based; conditions: in vivo, 336 h
Nonstructural protein 5A = molecular target: T2, Nonstructural protein 5A (Hepatitis C virus, UniProt Q5L478); assay: Inhibition of NS5A in HCV genotype 6a; set-up: species or system Hepatitis C virus subtype 6a
T2 sequence (Q5L478 whole entry): T1 sequence (whole entry)

Q: Which Activity (Mus musculus [1]) does the source give for `CC[Si](CC)(CC)c1ccc(N2[C@H](c3ccc(NC(=O)[C@@H]4CCCN4C(=O)[C@@H](NC(=O)OC)C(C)C)cc3)CC[C@H]2c2ccc(NC(=O)[C@@H]3CCCN3C(=O)[C@@H](NC(=O)OC)C(C)C)cc2)cc1` here?
A: The Activity was 52.31 g/L.

Q: And the Activity (Mus musculus [2])?
A: Its Activity is 10.16 mmol/L.

Q: And the Activity (Mus musculus [3])?
A: Its Activity is 0.02%.

Q: What about the Activity (Mus musculus [4]) of the same molecule?
A: The Activity was 110.6 U/L.

Q: And the Activity (Mus musculus [5])?
A: The Activity was 4.18 mmol/L.

Q: What about the Activity (Mus musculus [6]) of the same molecule?
A: Its Activity is 1.807 g.

Q: And the Activity (Mus musculus [7])?
A: Its Activity is 33.12%.

Q: What about the Activity (Mus musculus [8]) of the same molecule?
A: Its Activity is 9 ×10¹² /L.

Q: And the Activity (Mus musculus [9])?
A: Its Activity is 11.24 µmol/L.

Q: And the Activity (Mus musculus [10])?
A: The Activity was 0.097 g.

Q: What about the Activity (Mus musculus [11]) of the same molecule?
A: The Activity was 24 g.

Q: What about the Activity (Mus musculus [12]) of the same molecule?
A: The Activity was 0.789 g.

Q: What about the Activity (Mus musculus [13]) of the same molecule?
A: Its Activity is 23.2 µmol/L.

Q: What about the Activity (Mus musculus [14]) of the same molecule?
A: Its Activity is 0.85 mmol/L.

Q: What about the Activity (Mus musculus [15]) of the same molecule?
A: Its Activity is 52.54%.

Q: What about the Ratio IC50 [16] of the same molecule?
A: The Ratio IC50 was 7.6.

Q: And the Activity (Mus musculus [17])?
A: The Activity was 10.5 µmol/L.

Q: What about the Activity (Mus musculus [18]) of the same molecule?
A: The Activity was 12.44%.

Q: And the Activity (Mus musculus [19])?
A: The Activity was 25.3 U/L.

Q: And the Activity (Mus musculus [20])?
A: The Activity was 3.88%.

Q: What about the Activity (Mus musculus [21]) of the same molecule?
A: Its Activity is 4.346 g.

Q: And the Activity (Mus musculus [22])?
A: Its Activity is 953.3 U/L.

Q: And the Activity (Mus musculus [23])?
A: Its Activity is 1.88%.

Q: What about the Activity (Mus musculus [24]) of the same molecule?
A: The Activity was 25.38 g/L.

Q: What about the Activity (Mus musculus [25]) of the same molecule?
A: The Activity was 6.2 ×10⁹ /L.

Q: What about the Activity (Mus musculus [26]) of the same molecule?
A: Its Activity is 0.567 g.

Q: For `COC(=O)N[C@H](C(=O)N1CCC[C@H]1C(=O)Nc1ccc([C@@H]2CC[C@@H](c3ccc(NC(=O)[C@@H]4CCCN4C(=O)[C@@H](NC(=O)OC)C(C)C)cc3)N2c2ccc(C(C)(C)C)cc2)cc1)C(C)C` [OMBITASVIR], which EC50 (Nonstructural protein 5A) is on record?
A: Its EC50 is 0.055 nM.
